Measurements taken from ChEMBL document CHEMBL4513216, “Probing the Open Global Health Chemical Diversity Library for Multistage-Active Starting Points for Next-Generation Antimalarials” (ACS Infect Dis, 2020).

Test: Toxicity liver stage against HepG2, at 10uM
Type: cell-based
Set-up: test concentration 10 uM, cell line HepG2-A16-CD81EGFP
Conditions: human, HepG2-A16-CD81EGFP cells; read-out: INHIBITION
Summary of the method: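 Uninfected HepG2-A16-CD81EGFP cells, 3 × 10^3 per well, 1536-well, plated on prespotted compound at 10 μM final, parasite-free screening media added to match infected plates; puromycin 10 μM positive, DMSO 0.5% negative; run in parallel with 48 h PbLuc assay at 37 °C, 5% CO2; viability by CellTiter-Glo luminescence, normalized to controls.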

| SMILES | cytotoxicity at 10 µM [%] |
| --- | --- |
| Cn1ncc2c1NC(=O)CC2c1cccs1 (stereo not drawn) | -0.585 |
| O=S(=O)(c1cccc(F)c1)N1C[C@@H]2COC[C@]2(COCC2CC2)C1 | 12.5 |
| COc1ccc(OCC(=O)n2nc(C)c(C)c2C)cc1 | -6.32 |
| O=C(c1ccco1)N1CCC2(CCC(=O)N2Cc2cccc(F)c2)CC1 | 2.84 |
| CC(C)C(=O)N1CCC2(CCCN(CCOc3ccccc3)C2)C1 (stereo not drawn) | 6.71 |
| Cc1cc(=O)[nH]c(NC2CCN(S(=O)(=O)c3ccccc3)CC2)n1 | -3.02 |
| O=C(c1ccncc1)N1CCc2[nH]nc(Nc3ccccc3)c2C1 | 3.13 |
| Cc1c[nH]c(C2COCCN2C(=O)CCc2c(C)n[nH]c2C)n1 (stereo not drawn) | -0.615 |
| CCCNC(=O)C1(Cc2cc(-c3ccccc3)no2)CCN(C(C)=O)C1 (stereo not drawn) | 6.6 |
| Cc1cc(C)n(Cc2cccc(C(=O)N3CCOCC3(C)C)c2)n1 | -3.51 |
| N#Cc1cnc2c(F)cc(F)cc2c1NC1CCN(CC(N)=O)CC1 | -2.89 |
| CN(C)c1ccc(CNC(=O)Nc2ccc(S(=O)(=O)C(F)F)cc2)cc1 | 9.25 |
| O=C(CCc1cc(Br)cs1)NCCCn1ccnc1 | 1.08 |
| NC(=O)C(NC(=O)c1ccc(NC2CC2)nc1)c1ccccc1 (stereo not drawn) | 10.8 |
| COc1ccc(CNCCc2cccc(C(N)=O)c2)cc1O | 8.42 |
| CCSCc1ccnc(NC(=O)C2CCCO2)c1 (stereo not drawn) | 5.39 |
| CC(=O)c1cc(Br)cc(F)c1OCC(=O)NC1CC1 | -6.16 |
| COC(=O)c1ccc(NC(C)c2ccc3c(c2)CC(=O)N3)nn1 (stereo not drawn) | 3.82 |
| CN1CCOC(CNC(=O)CCCc2ccccc2)C1 (stereo not drawn) | -0.95 |
| Cc1nc(CN2CCN(c3ccc(SC(C)C)nn3)CC2)cs1 | 5.71 |
| CCOc1ccc(Cl)c(C(=O)N2CCCC(c3cc(C)[nH]n3)C2)n1 (stereo not drawn) | 8.83 |
| COC1CCN(c2ccc(F)cc2CN(C)CC(N)=O)CC1 | -6.91 |
| CN(CCNC(=O)c1ccnc(-n2ccnc2)c1)C1CC1 | 3.31 |

| SMILES | cytotoxicity at 10 µM [%] |
| --- | --- |
| Cc1cc(CC(=O)NCC(O)COc2ccc(F)c(F)c2)n[nH]1 (stereo not drawn) | -7.66 |
| CCS(=O)(=O)CC(=O)NC(C)c1ccccc1Oc1ccccc1 (stereo not drawn) | -2.97 |
| c1coc(-c2nc(CN3CCOC(Cn4cccn4)C3)cs2)c1 (stereo not drawn) | -6.45 |
| CC1CCCCN1CCNC(=O)c1ccccc1N1CCOCC1 (stereo not drawn) | -4.14 |
| Cc1cc(N2CCN(c3ccc(=O)[nH]n3)CC2)nc(-c2ccncc2)n1 | -5.19 |
| CCc1n[nH]c(C2CN(C(=O)c3cc(C4CC4)on3)CCO2)n1 (stereo not drawn) | -6.43 |
| CNC(=O)COc1ccc(CNCc2cc(F)ccc2F)cc1 | 3.53 |
| Cc1nc(-c2ccsc2)ccc1C(=O)N(C)CC(F)(F)F | -1.54 |
| CC(=O)c1ccc(C(=O)NCC2Cc3ccccc3O2)s1 (stereo not drawn) | 3.82 |
| NCc1csc(CCc2ccccc2)n1 | -0.138 |
| CN(Cc1nc(-c2ccccc2)c[nH]1)C(=O)NCC(=O)NC(C)(C)C | 13.4 |
| CN(CCC#N)C(=O)CN(C1CC1)C1CCc2ccccc21 (stereo not drawn) | -4.74 |
| COCCCn1ccc(NC(=O)NCCc2cccnc2)n1 | -0.996 |
| Cc1ccc(-c2nnc(C(C)NCCn3cc(C)cn3)o2)cc1 (stereo not drawn) | -15.8 |
| Cc1cccc(CNCC2COC3(CCCCC3)O2)c1C (stereo not drawn) | -139 |
| CS(=O)(=O)CCNC(=O)N(Cc1ccoc1)C1CCCCC1 | 5.72 |
| NC(=O)CN1CCCN(C(=O)COc2cccc(F)c2)CC1 | -1.97 |
| CN(C)C(=O)N1CCN(c2cc(N3CCCC3CO)ncn2)CC1 (stereo not drawn) | -1.81 |
| CCCNC(=O)C1CCN(CC(O)c2ccccc2C(F)(F)F)CC1 (stereo not drawn) | 3.21 |
| Cc1nc(C)c(COc2ccc(N(C)S(C)(=O)=O)cc2)s1 | 23.2 |
| Cc1ccc(NCc2cc(C#N)ccc2F)cc1-n1nnnc1C | -1.66 |
| O=C(Nc1ccnn1Cc1ccccc1Cl)C1CCS(=O)(=O)C1 (stereo not drawn) | -3.95 |
| N#CC1C(=O)Nc2c(cnn2C2CCCC2)C12CCCC2 (stereo not drawn) | -7.54 |

| SMILES | cytotoxicity at 10 µM [%] |
| --- | --- |
| Cn1cc(CCCNC(=O)NC2CCN(CC(F)(F)F)C2=O)cn1 (stereo not drawn) | 6.51 |
| c1cncc(-c2ccnn2CN2CCOCC2)c1 | 3.44 |
| CCc1ccc(C(=O)NCc2ccnc(C)n2)cc1 | -4.91 |
| Cc1cc(CN(C)C2CCCN(c3cccnn3)C2)on1 (stereo not drawn) | 16 |
| CCN(CC)C(=O)CCNC(=O)N1CCC(c2ccccc2)C1 (stereo not drawn) | -3.26 |
| Cn1ccc(C(=O)N2CCC3(CC2)CC(Nc2cnccn2)CO3)n1 (stereo not drawn) | 4.35 |
| CN(C)CCOCC1CN(CCN(C)C)Cc2ccnn2C1 (stereo not drawn) | 0.656 |
| O=C(c1ccncc1)N1CCN2C[C@H](Oc3cccnc3)C[C@H]2C1 | 2.83 |
| CCOC(=O)CNc1nc(COC)nc2c1cnn2C | 9 |
| COc1ccc(OCc2cc(C(=O)N3CCC(O)CC3)n[nH]2)c(Cl)c1 | -1.69 |
| Cc1csc(CN(C)CCOc2ccccc2)n1 | -3.18 |
| CC(C)n1ccnc1C1CCCN(Cc2ccc(F)c(F)c2)C1 (stereo not drawn) | 3.89 |
| O=C(c1cc(=O)[nH][nH]1)N1CCCC2(CCC(=O)N(C3CCCC3)C2)C1 (stereo not drawn) | 0.988 |
| Cc1ccc([C@@H]2CN(C(=O)c3cc(C)n[nH]3)C[C@H]2NC(=O)C2CC2)cc1 | -7.77 |
| CC(C)N1CCC(CC(=O)N(C)C(C)c2cncs2)CC1 (stereo not drawn) | 3.65 |
| CCC[C@@H]1CN(c2ncnc3ccsc23)C[C@H]1NS(C)(=O)=O | 3.73 |
| CCOCCNC(=O)c1cccc(S(=O)(=O)NC[C@@H]2C[C@H](F)CN2)c1 | -18.8 |
| Cc1cc(C(=O)N2CCN(C(=O)CC(C)C)[C@@H]3CS(=O)(=O)C[C@@H]32)no1 | -5.45 |
| CSc1nccc(NCC2CNCCOC2)n1 (stereo not drawn) | -5.13 |
| COCc1ncc(-c2nccn2CCS(C)(=O)=O)cn1 | -17.2 |
| Cc1noc(-c2ccc(N(C)Cc3ccncc3C)nc2)n1 | -15.1 |
| O=C1CCCCCN1Cc1cccc(OC(F)F)c1 | -6.4 |
| COc1cccc(C2CCN2C(=O)c2cnccn2)c1 (stereo not drawn) | 12.2 |

| SMILES | cytotoxicity at 10 µM [%] |
| --- | --- |
| O=C(c1coc(COc2ccccc2F)n1)N1CCCO1 | 6.29 |
| CCn1nc(C)c(NC(=O)CN2CCN(C(C)=O)CC2)c1C | -6.67 |
| CN1CCCCCC1C(=O)NCCCn1ncc2ccccc21 (stereo not drawn) | -1.43 |
| CC(=O)N1CCCn2nc(CNS(=O)(=O)Cc3ccccc3)cc2C1 | -6.19 |
| CC(=O)NCC1CCC2(CCN(c3ncc(C)cn3)CC2)O1 (stereo not drawn) | -3.09 |
| COCCN1CCN(Cc2ccc(OCc3nccn3C)cc2)CC1 | -7.11 |
| Cc1cc(C)c(CNC(=O)N(C)Cc2cccc(C#N)c2)c(=O)[nH]1 | -5.49 |
| Cc1ncc2c(n1)CN(CC(=O)NCCOc1ccccc1)CC2 | -8.66 |
| Cc1nc(CN2CCc3nn(C)c(=O)cc3C2)oc1C | -2.74 |
| Cc1cc(C)n(CC2CCCN2C(=O)c2cccc(C#N)c2)n1 (stereo not drawn) | -9.19 |
| Cc1ccc(-c2nc(C(=O)N3CCOCC3)cs2)c(C)c1 | 0.22 |
| CC(C)c1ccc(OCCC(=O)N2CCCN(C(N)=O)CC2)cc1 | -15.5 |
| Cn1cc(C(=O)NCC2CCN(C(=O)NC3CCCCC3)CC2)cn1 | -4.92 |
| Cc1ccc(-c2n[nH]cc2CNCC2CCN(CC(C)O)CC2)cc1 (stereo not drawn) | -16.6 |
| Cc1nn(C)c(Cl)c1C1CCCN1C(=O)c1ccnn1C (stereo not drawn) | -4.87 |
| CC1CCCN(C(=O)CNC(=O)c2ccoc2)C1 (stereo not drawn) | -0.775 |
| CN(Cc1ccc(F)cc1)C(=O)CN1CCOC(Cn2cccn2)C1 (stereo not drawn) | 2.2 |
| CCn1ccnc1CN1CCCN(C(=O)c2cnc(C)cn2)CC1 | -12.3 |
| Cc1nc(CN2CCCN(C(=O)c3c(C)oc(C)c3C)CC2)cs1 | -14 |
| Cc1nc(C)c(CN2CCOC(CN(C)c3cccnn3)C2)s1 (stereo not drawn) | -7.16 |
| CCOCC(O)CN1CCN(C(=O)c2cccc3[nH]ncc23)CC1 (stereo not drawn) | -12.8 |
| COc1ccc(Cl)cc1C(=O)N(C)Cc1cc(C)on1 | -22.9 |
| O=C(CN1CCN(c2ccc3nncn3n2)CC1)NC1CCCCC1 | -12.6 |

| SMILES | cytotoxicity at 10 µM [%] |
| --- | --- |
| Cc1noc(C2CCN(C(=O)CCNc3ncccn3)CC2)n1 | -6.38 |
| Cc1ccc(SCC(=O)NS(=O)(=O)c2ccc3c(c2)OCCO3)cc1 | -22.1 |
| COc1ccccc1OCCN1CCCC(c2cc(C(N)=O)[nH]n2)C1 (stereo not drawn) | 3.71 |
| COc1ccnc(N2CCN(C(=O)Cc3ccc(C)s3)CC2)n1 | 0.818 |
| Cc1ccccc1CN(C)Cc1nc2c(cnn2C)c(=O)[nH]1 | 2.51 |
| Nc1ccc(-c2cnc(C3CCCN3)cn2)cn1 (stereo not drawn) | 2.19 |
| CCN(CC)C(=O)CN1CCc2c(nc(C3CCNCC3)nc2NC)C1 | 5.07 |
| N[C@@H](Cc1ccccc1)c1nnc(S(=O)(=O)Cc2cccc(Cl)c2)o1 | 7.87 |
| CCC(C)(N)c1nc(C(C)C)cc(=O)[nH]1 (stereo not drawn) | 14 |
| COc1ccc(C[C@H]2CN(c3nnc(C)s3)CC[C@@H]2OC)cc1 | -3.23 |
| O=C(c1ccco1)N1CCc2c(COCC3CC3)cncc2C1 | -71.3 |
| CC(C)n1nc(CNc2ncccn2)c2c1CN(C)CC2 | -142 |
| Cc1noc(C)c1CN1CC[C@H]2OCC[C@@H](C(=O)NCC3CC3)[C@@H]2C1 | -8.55 |
| COCC(=O)Nc1ccc2c(c1)C1(CCOCC1)CN2CCF | -99.6 |
| O=S(=O)(C1CC1)N1CCCn2cnc(COc3cccnc3)c2C1 | 1.4 |
| CC(C)N1CCC(N2CCC(C(=O)N(C)C)CC2)CC1 | 4.71 |
| COCCN1CCc2c(c(COc3cccnc3)nn2C)C1 | -113 |
| Fc1cnc(N2CCCC3(CCN(Cc4ccco4)C3)C2)nc1 (stereo not drawn) | -84.9 |
| CC(C)NC(=O)N1CCCn2cnc(CO)c2C1 | -151 |
| CC(c1cn2ccsc2n1)n1cc2[nH]cccc-2c1=O (stereo not drawn) | -1.97 |
| Cc1cc2cccc(NC(=O)N3CC[C@H]4CC[C@@H](C3)N4C)c2o1 | 7.89 |
